Assay results from ChEMBL document CHEMBL4219028, “Development of Protein Degradation Inducers of Androgen Receptor by Conjugation of Androgen Receptor Ligands and Inhibitor of Apoptosis Protein Ligands” (J Med Chem, 2018).
Active and inactive are the calls of the source. The calls are words filed in the database; no cut-off is given here.

Assays:
Androgen receptor [1] = target: T1, Androgen receptor (Homo sapiens, UniProt P10275); test: Displacement of [17-alpha-methyl-H-3] mibolerone from wild-type androgen receptor (unknown origin) expressed in human Freestyle293F cells measured after 3 hrs; format: cell-based
T1 sequence (P10275 whole entry): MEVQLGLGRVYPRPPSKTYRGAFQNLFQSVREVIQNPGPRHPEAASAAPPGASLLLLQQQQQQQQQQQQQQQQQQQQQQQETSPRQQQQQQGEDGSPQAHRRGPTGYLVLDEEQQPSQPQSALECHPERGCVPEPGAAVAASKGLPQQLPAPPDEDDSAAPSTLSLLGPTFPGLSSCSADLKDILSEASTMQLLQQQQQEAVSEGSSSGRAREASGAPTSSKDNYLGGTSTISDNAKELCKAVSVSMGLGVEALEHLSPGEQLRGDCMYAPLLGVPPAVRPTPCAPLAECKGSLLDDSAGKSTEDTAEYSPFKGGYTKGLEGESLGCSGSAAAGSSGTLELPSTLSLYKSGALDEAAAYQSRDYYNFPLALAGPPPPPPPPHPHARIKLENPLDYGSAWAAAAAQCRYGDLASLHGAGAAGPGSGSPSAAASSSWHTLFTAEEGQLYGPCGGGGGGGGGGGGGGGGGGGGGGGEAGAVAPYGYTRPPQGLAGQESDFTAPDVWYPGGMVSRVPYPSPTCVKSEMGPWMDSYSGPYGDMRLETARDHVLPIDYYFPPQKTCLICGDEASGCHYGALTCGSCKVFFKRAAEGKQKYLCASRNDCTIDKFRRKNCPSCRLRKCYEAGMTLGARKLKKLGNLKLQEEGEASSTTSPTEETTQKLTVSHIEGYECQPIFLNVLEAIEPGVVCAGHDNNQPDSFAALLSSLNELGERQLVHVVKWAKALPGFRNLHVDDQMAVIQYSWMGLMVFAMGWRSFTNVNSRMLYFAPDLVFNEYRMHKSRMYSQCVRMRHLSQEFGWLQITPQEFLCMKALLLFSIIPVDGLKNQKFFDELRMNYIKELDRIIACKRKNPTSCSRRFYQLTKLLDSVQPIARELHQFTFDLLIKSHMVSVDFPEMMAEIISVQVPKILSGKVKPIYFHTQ
In short: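 Wild-type AR was expressed in FreeStyle293F cells (pcDNA3.1, 48 h, 37 °C, 8% CO2). Cells were lysed in TEGM buffer (pH 7.2, molybdate, DTT) by freeze–thaw, and the supernatant from 228,000g spin was used. Lysate was incubated with 3 nM (final) [3H]mibolerone plus compound at 4 °C for 3 h. Bound and free were separated by dextran/charcoal and bound counts gave % inhibition; IC50 from three experiments.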

[2] = target: T2, Androgen receptor/Baculoviral IAP repeat-containing protein 2 (Homo sapiens, UniProt P10275+Q13490); test: Induction of AR/cIAP1 interaction in human 22Rv1 cells assessed as ubiquitin proteasome system mediated androgen receptor protein degradation by Western blot analysis
Target sequence in this assay (Q13490 whole entry, one chain of several): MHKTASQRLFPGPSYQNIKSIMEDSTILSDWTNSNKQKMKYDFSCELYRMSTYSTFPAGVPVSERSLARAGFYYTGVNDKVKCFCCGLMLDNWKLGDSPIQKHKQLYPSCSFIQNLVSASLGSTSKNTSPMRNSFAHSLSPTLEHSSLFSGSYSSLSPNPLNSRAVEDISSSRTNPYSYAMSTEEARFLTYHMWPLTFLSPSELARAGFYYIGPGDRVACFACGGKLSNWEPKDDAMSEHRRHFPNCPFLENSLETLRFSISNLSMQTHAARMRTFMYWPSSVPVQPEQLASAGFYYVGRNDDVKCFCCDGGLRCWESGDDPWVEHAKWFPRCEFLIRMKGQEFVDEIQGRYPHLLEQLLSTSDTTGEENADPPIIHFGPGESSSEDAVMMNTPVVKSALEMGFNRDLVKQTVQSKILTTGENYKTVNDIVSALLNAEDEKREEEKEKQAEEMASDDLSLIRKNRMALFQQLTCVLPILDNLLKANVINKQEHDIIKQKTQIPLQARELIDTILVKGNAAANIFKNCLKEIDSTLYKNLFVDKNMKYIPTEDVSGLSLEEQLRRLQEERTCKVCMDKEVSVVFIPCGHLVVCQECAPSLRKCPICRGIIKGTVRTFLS

[3] = target: T2, Androgen receptor/Baculoviral IAP repeat-containing protein 2; test: Induction of AR/cIAP1 interaction in human 22Rv1 cells assessed as ubiquitin proteasome system mediated androgen receptor protein degradation at 3 uM in presence of 1-benzyl-4-(4-cyanophenyl)-2,5-dimethyl-1H-pyrrole-3-carbonitrile after 6 hrs by Western blot analysis; format: cell-based
In short: (§1)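 22Rv1 cells were treated with compound, or with separate ligands (30 μM or 3 μM each), for 6 h. Lysates in SDS buffer (0.1 M Tris pH 8.0, 1% SDS) were normalized by BCA, run on SDS-PAGE and immunoblotted. AR/GAPDH ratio was normalized to vehicle as 100. DC50 is the concentration giving 50% AR reduction; means ± SD, n = 3; t-test against vehicle.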
Target sequence in this assay (Q13490 whole entry, looked up, one chain of several): as the sequence (Q13490 whole entry, one chain of several) above

[4] = target: T2, Androgen receptor/Baculoviral IAP repeat-containing protein 2; test: Induction of AR/cIAP1 interaction in human 22Rv1 cells assessed as ubiquitin proteasome system mediated androgen receptor protein degradation at 1 to 3 uM after 6 hrs by Western blot analysis; format: cell-based; in short: as §1
Target sequence in this assay (Q13490 whole entry, looked up, one chain of several): as the sequence (Q13490 whole entry, one chain of several) above

[5] = target: T2, Androgen receptor/Baculoviral IAP repeat-containing protein 2; test: Induction of AR/cIAP1 interaction in human 22Rv1 cells assessed as ubiquitin proteasome system mediated androgen receptor protein degradation at 3 uM after 6 hrs by Western blot analysis; format: cell-based; in short: as §1
Target sequence in this assay (Q13490 whole entry, looked up, one chain of several): as the sequence (Q13490 whole entry, one chain of several) above

Androgen receptor [6] = target: T1, Androgen receptor; test: Binding affinity to androgen receptor (unknown origin)
In short: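 Wild-type AR expressed by transfection of FreeStyle293F cells (48 h shaking at 37 °C), then lysed by freeze-thaw in TEGM buffer (pH 7.2, molybdate, DTT). Cleared lysate incubated with [3H]mibolerone (final 3 nM) plus test compound at 4 °C for 3 h. Bound and free separated by dextran/charcoal, bound counted, and % inhibition calculated. IC50 taken from three separate experiments.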

[7] = target: T2, Androgen receptor/Baculoviral IAP repeat-containing protein 2; test: Induction of AR/cIAP1 interaction in human 22Rv1 cells assessed as ubiquitin proteasome system mediated androgen receptor protein degradation at 30 uM in presence of methyl (2S)-2-(((2S,3R)-3-amino-2-hydroxy-4-phenylbutanoyl)amino)-4-methylpentanoate after 6 hrs by Western blot analysis; format: cell-based; in short: as §1
Target sequence in this assay (Q13490 whole entry, looked up, one chain of several): as the sequence (Q13490 whole entry, one chain of several) above

[8] = target: T2, Androgen receptor/Baculoviral IAP repeat-containing protein 2; test: Induction of AR/cIAP1 interaction in human 22Rv1 cells assessed as ubiquitin proteasome system mediated androgen receptor protein degradation at 3 uM in presence of N-((1S)-1-Cyclohexyl-2-((2S)-2-(4-(3-methoxybenzoyl)-1,3-thiazol-2-yl)pyrrolidin-1-yl)-2-oxoethyl)-N2-methyl-L-alaninamide after 6 hrs by Western blot analysis; format: cell-based; in short: as §1
Target sequence in this assay (Q13490 whole entry, looked up, one chain of several): as the sequence (Q13490 whole entry, one chain of several) above

[9] = target: T2, Androgen receptor/Baculoviral IAP repeat-containing protein 2; test: Induction of AR/cIAP1 interaction in human 22Rv1 cells assessed as ubiquitin proteasome system mediated androgen receptor protein degradation at 30 uM after 6 hrs by Western blot analysis; format: cell-based; in short: as §1
Target sequence in this assay (Q13490 whole entry, looked up, one chain of several): as the sequence (Q13490 whole entry, one chain of several) above

[10] = target: T2, Androgen receptor/Baculoviral IAP repeat-containing protein 2; test: Induction of AR/cIAP1 interaction in human 22Rv1 cells assessed as ubiquitin proteasome system mediated androgen receptor protein degradation after 6 hrs by Western blot analysis; format: cell-based; in short: as §1

Cc1nn(-c2ccc(C#N)cc2Cl)c(C)c1Cc1ccc(C(=O)NCCOCCOCCOCCNC(=O)[C@H](CC(C)C)NC(=O)[C@@H](O)[C@H](N)Cc2ccccc2)cc1
IC50 (Androgen receptor [1]): > 10000 nM | DC50 [2]: > 30000 nM

CN[C@@H](C)C(=O)N[C@H](C(=O)N1CCC[C@H]1c1nc(C(=O)c2cccc(OC)c2)cs1)C1CCCCC1
Activity [3]: inactive

CN[C@@H](C)C(=O)N[C@H](C(=O)N1CCC[C@H]1c1nc(C(=O)c2cccc(OCCOCCOCCOCCOc3ccccc3Cn3c(C)c(C#N)c(-c4ccc(C#N)cc4)c3C)c2)cs1)C1CCCCC1
Activity [4]: inactive

CN[C@@H](C)C(=O)N[C@H](C(=O)N1CCC[C@H]1c1nc(C(=O)c2cccc(OCCOc3cccc(OCCOc4ccc(Cn5c(C)c(C#N)c(-c6ccc(C#N)cc6)c5C)cc4)c3)c2)cs1)C1CCCCC1
Activity [4]: inactive

Cc1nn(-c2ccc(C#N)c(Cl)c2)c(C)c1CCc1ccc(C(=O)NCCOCCOCCOCCNC(=O)[C@H](CC(C)C)NC(=O)[C@@H](O)[C@H](N)Cc2ccccc2)cc1
IC50 (Androgen receptor [1]): 190 nM | DC50 [2]: 20500 nM

CN[C@@H](C)C(=O)N[C@H](C(=O)N1CCC[C@H]1c1nc(C(=O)c2cccc(OCCOCCOCCOCCOc3cccc(Cn4c(C)c(C#N)c(-c5ccc(C#N)cc5)c4C)c3)c2)cs1)C1CCCCC1
Activity [4]: Active

CN[C@@H](C)C(=O)N[C@H](C(=O)N1CCC[C@H]1c1nc(C(=O)c2cccc(OCCOCCOCCOc3ccc(Cn4c(C)c(C#N)c(-c5ccc(C#N)cc5)c4C)cc3)c2)cs1)C1CCCCC1
Activity [5]: Active

Cc1nn(-c2ccc(C#N)c(Cl)c2)c(C)c1CCc1ccc(C(=O)O)cc1
IC50 (Androgen receptor [6]): 53 nM

Cc1nn(-c2ccc(C#N)c(C(F)(F)F)c2)c(C)c1Cc1ccc(C(=O)NCCOCCOCCOCCNC(=O)[C@H](CC(C)C)NC(=O)[C@@H](O)[C@H](N)Cc2ccccc2)cc1
IC50 (Androgen receptor [1]): 190 nM | DC50 [2]: 11700 nM

CC(C)C[C@H](NC(=O)[C@@H](O)[C@H](N)Cc1ccccc1)C(=O)NCCOCCOCCOCCNC(=O)c1ccc(S(=O)(=O)CC(C)(O)C(=O)Nc2ccc(C#N)c(C(F)(F)F)c2)cc1 (some centres undefined)
IC50 (Androgen receptor [1]): 1100 nM | DC50 [2]: > 30000 nM

CN[C@@H](C)C(=O)N[C@H](C(=O)N1CCC[C@H]1c1nc(C(=O)c2cccc(OCCOc3ccccc3OCCOc3ccc(Cn4c(C)c(C#N)c(-c5ccc(C#N)cc5)c4C)cc3)c2)cs1)C1CCCCC1
Activity [4]: inactive

Cc1c(C#N)c(-c2ccc(C#N)cc2)c(C)n1Cc1ccccc1
Activity [7]: inactive | Activity [8]: inactive

Cc1c(C#N)c(-c2ccc(C#N)cc2)c(C)n1Cc1ccc(C(=O)NCCOCCOCCOCCNC(=O)[C@H](CC(C)C)NC(=O)[C@@H](O)[C@H](N)Cc2ccccc2)cc1
Activity [9]: Active | IC50 (Androgen receptor [1]): 27 nM | MED [10]: 30 µM | DC50 [2]: 21600 nM

CN[C@@H](C)C(=O)N[C@H](C(=O)N1CCC[C@H]1c1nc(C(=O)c2cccc(OCCOCCOCCOCCOCCOc3ccc(Cn4c(C)c(C#N)c(-c5ccc(C#N)cc5)c4C)cc3)c2)cs1)C1CCCCC1
Activity [5]: Active

CN[C@@H](C)C(=O)N[C@H](C(=O)N1CCC[C@H]1c1nc(C(=O)c2cccc(OCCOCCOCCNC(=O)c3ccc(Cn4c(C)c(C#N)c(-c5ccc(C#N)cc5)c4C)cc3)c2)cs1)C1CCCCC1
MED [10]: 3 µM | Activity [4]: Active

Cc1c(C#N)c(-c2ccc(C#N)cc2)c(C)n1Cc1ccc(C(=O)O)cc1
IC50 (Androgen receptor [6]): 1.4 nM

CN[C@@H](C)C(=O)N[C@H](C(=O)N1CCC[C@H]1c1nc(C(=O)c2cccc(OCCOCCOCCOCC#Cc3ccc(Cn4c(C)c(C#N)c(-c5ccc(C#N)cc5)c4C)cc3)c2)cs1)C1CCCCC1
Activity [4]: Active

CN[C@@H](C)C(=O)N[C@H](C(=O)N1CCC[C@H]1c1nc(C(=O)c2cccc(OCCOc3ccc(OCCOc4ccc(Cn5c(C)c(C#N)c(-c6ccc(C#N)cc6)c5C)cc4)cc3)c2)cs1)C1CCCCC1
Activity [4]: inactive

CN[C@@H](C)C(=O)N[C@H](C(=O)N1CCC[C@H]1c1nc(C(=O)c2cccc(OCCOCCOCCOCCCc3ccc(Cn4c(C)c(C#N)c(-c5ccc(C#N)cc5)c4C)cc3)c2)cs1)C1CCCCC1
Activity [4]: Active

CN[C@@H](C)C(=O)N[C@H](C(=O)N1CCC[C@H]1C(=O)N[C@H](C(=O)NCCOCCOCCOCCNC(=O)c1ccc(Cn2c(C)c(C#N)c(-c3ccc(C#N)cc3)c2C)cc1)C(c1ccccc1)c1ccccc1)C1CCCCC1
MED [10]: 20 µM
